Consider 21 compounds from PubChem BioAssay AID2292 (The Scripps Research Institute Molecular Screening Center, 2010).

The other results are listed elsewhere or left out. A number with no mark means an inactive call. Active and inactive are the calls of the source.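 The calls were made as follows: active = mean inhibition across replicates above a set limit taken from the earlier primary screen (cut at about 28% in these data); inactive = the rest.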

The subject of this assay is Epstein-Barr virus nuclear antigen 1 (EBNA-1) DNA-binding domain, Human herpesvirus 4. Kind of assay: blockers of EBV EBNA-1 DNA binding – biochemical, fluorescence polarization, triplicate, confirmation (AID 2292).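 Also: plate controls were EBNA-1 protein with DMSO for no effect and wells lacking EBNA-1 for full effect.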 To be noted: Recombinant EBNA-1 DBD, Cy5-DNA fluorescence polarization; at 14.8 µM; stronger effect = higher value. In a few lines: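 Timing: Protein-probe premix 30 min, compound exposure 1 h, room temperature / Material: purified EBNA-1 DNA-binding domain / Detection: FP at Ex 620 nm / Em 688 nm / Replicates: each compound tested in triplicate / Controls: no-protein and protein-only wells / Probe or stimulus: 10 nM Cy5 DNA hairpin / Buffer or medium: Tris-NaCl buffer, pH 7.4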

As to `COc1ccc(CNc2nc3c(c(=O)[nH]c(=O)n3C)n2Cc2ccccc2)cc1`, the inhibition (usually the relative decrease from the control value, in per cent) was 7.27%.

For `N#Cc1ccc(N2Cc3ccccc3/C2=N/C(=O)Nc2ccc(Cl)cc2)cc1`, the inhibition was 67.7% (active).

`CCOc1[nH]n(-c2ccc(Cl)cc2)c(=O)c1C=Nc1ccc(O)cc1`: the inhibition was -11.1%.

As for `COC(=O)C1=CN(Cc2ccc(OC)cc2)C=C(C(=O)OC)C1c1ccc(O)c(OC)c1`, the inhibition is 37.1% (active).

Regarding `CCOc1ccc(C(=O)NC(=S)Nc2ccc(NC(=O)C(C)C)cc2)cc1[N+](=O)[O-]`, the inhibition was 55.5% (active). The value for `CCC(=O)Nc1ccc(C(=O)Nc2ccc3c(c2)C(=O)N(CC2CCCO2)C3=O)cc1` (stereo unspecified) was 58.2% (active); that for `C/C(=N\N=C(N)N)c1ccc(Cl)cc1` was 2.77%; that for `CCOc1cccc(NC(=O)Cn2nc(-c3ccc4c(c3)OCCO4)ccc2=O)c1` was 64.7% (active). In the case of `Cc1ccc(O)c(/C=N/NC(=O)COc2ccc3c(C)cc(=O)oc3c2)c1` it was -12.4%; in that of `CCOc1ccc(OCC)c(NC(=O)C(NS(=O)(=O)c2ccc3c(c2)oc(=O)n3C)C(C)C)c1` (stereo unspecified), 62.8% (active); in that of `Cc1cccc(N(CC(=O)Nc2ccc(-c3nc4ccc(C)cc4s3)cc2)S(C)(=O)=O)c1`, 12.2%. In the case of `Cc1cccc(NC(=O)Cn2c(=O)n(Cc3ccccc3)c(=O)c3c(C)c(C)sc32)c1` it was 5.76%; in that of `CCc1nccn1S(=O)(=O)c1cccc([N+](=O)[O-])c1`, 1.11%. In the case of `COc1ccc(C(=O)Nc2cccc(NC(=O)c3ccc(OC)cc3OC)n2)c(OC)c1`, the inhibition was 31.9% (active). The value for `COc1ccc(-c2nonc2NC(=O)c2oc3ccc(F)cc3c2C)cc1OC` was 58.1% (active); that for `CCOc1ccc(NC(=O)c2ccc(NC(=O)COC(=O)c3ccc(NC(=O)CC#N)cc3)cc2)cc1` was 3.81%. With `Cc1[nH]n(C(N)=S)c(=O)c1N=Nc1ccc(Cl)cc1Cl`, the inhibition is -9.96%. With `COc1ccc(C)cc1NC(=O)NCc1ccccn1`, the inhibition was -7.1%. In the case of `COc1ccc(NC(=O)NCc2ccc3c(c2)OCO3)c(OC)c1` it was 57% (active); in that of `O=C(CCCn1c(SCC(=O)c2ccc(F)cc2)nc2ccccc2c1=O)NCc1ccco1`, 16.5%; in that of `Cc1ccc(-c2nn(-c3ccccc3)cc2/C=C2\SC(=S)N(CCCCCC(=O)O)C2=O)o1`, 16.8%.
